CXCR6 block = inhibitors of human CXCR6 receptor; CHO-K1 PathHunter CXCR6 beta-arrestin, luminescence; inhibition, % at 20 µM; hit rate 0.36% among 360,000; O00574; in the data active means inhibition above about 34%, passing the limit was not always enough;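 further: antagonist mode with CXCL16 agonist at 10 nM final; 0% = 10 nM CXCL16 with DMSO and 100% = unstimulated wells without agonist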
Target sequence (O00574 whole entry, looked up): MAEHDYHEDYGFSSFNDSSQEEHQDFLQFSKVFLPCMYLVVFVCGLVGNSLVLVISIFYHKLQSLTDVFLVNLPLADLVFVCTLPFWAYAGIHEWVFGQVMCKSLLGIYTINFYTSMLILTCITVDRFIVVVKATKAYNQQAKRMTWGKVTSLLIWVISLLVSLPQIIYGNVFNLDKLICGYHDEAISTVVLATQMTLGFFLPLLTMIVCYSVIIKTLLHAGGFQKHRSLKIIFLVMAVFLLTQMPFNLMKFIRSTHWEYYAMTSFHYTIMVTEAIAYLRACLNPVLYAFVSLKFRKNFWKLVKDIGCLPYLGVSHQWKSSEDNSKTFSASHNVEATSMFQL
APJ ag = activates the human apelin receptor APJ; AID 2520; P35414; CHO-K1 APJ PathHunter beta-arrestin, luminescence; 0% DMSO wells, 100% apelin; hit rate 0.11% among 330,000; activation, % at 20 µM;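 active means activation more than six SD over the plate average, tested at 20 µM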;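 further: 0% = DMSO alone and 100% = apelin-13 at 10 nM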
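Test system: CHO-K1 APJ beta-arrestin complementation cell line | Compound: Single test compound dose, 20 µM final, 1% DMSO | Incubation: Compound 90 min 25 °C, reagent 1 h | Measured by: beta-gal luminescence | Read-out basis: APJ–arrestin association signal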
CCR6 antag = antagonists of human CCR6 receptor; CHO-K1 CCR6 PathHunter beta-arrestin, luminescence, CCL20-stimulated; inhibition, % at 20 µM; hit rate 0.49% among 340,000; AID 493098;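 active means compounds whose inhibition of the agonist-driven luminescence signal at 20 µM reaches about 50%, limit read from the data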;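 further: cells stimulated with CCL20 at 14 nM final; plate controls were DMSO with CCL20 for no effect and DMSO without agonist for full effect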
APJ antag = APJ receptor antagonism | CHO-K1 APJ beta-arrestin complementation, luminescence | P35414 | inhibition, % at 20 µM | hit rate 0.32% among 330,000;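 active means inhibition above about 40% at 20 µM, limit read from the data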;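 further: cells challenged with 10 nM apelin-13 agonist together with compound; plate controls were apelin-13 plus DMSO wells for no effect and DMSO wells lacking apelin-13 for full effect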
EBI2 block = EBI2 (human) antagonism; inhibition, % at 5 µM; EBI2 beta-arrestin recruitment, luminescence, 7a,25-OHC stimulated; AID 651636; hit rate 0.81% among 360,000; in the data active means inhibition above about 38%;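 further: enzyme fragment complementation signal reports receptor beta-arrestin coupling in cells; 0% = agonist plus DMSO wells and 100% = wells without agonist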
APJ antag confirm = APJ receptor antagonism confirmation; shares compounds with APJ antag; APJ beta-arrestin recruitment, luminescence, antagonist mode; inhibition, % at 20 µM; hit rate 66% among 950; in the data active means inhibition above about 50%
CXCR6 antag conf = CXCR6 antagonism confirmation, single concentration; shares compounds with CXCR6 block; CHO-K1 CXCR6 PathHunter beta-arrestin, luminescence; inhibition, % at 20 µM; hit rate 65% among 700;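 active means mean inhibition over four retests above 40%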;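 further: receptor stimulated with 10 nM CXCL16 agonist; beta-galactosidase fragment complementation upon beta-arrestin recruitment to receptor; plate controls were CXCL16 plus DMSO for no effect and DMSO without CXCL16 for full effect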
Numbers without * were called inactive. A selection: hits, their analogues and other compounds. The true share with any hit is near 1.5%.

CCOC(=O)C1=C(C)NC2=C(C(=O)CC(c3cccs3)C2)C1c1cccs1 (stereo unspecified) was read as CXCR6 block 41.8*, APJ ag -10.8, CCR6 antag 54.0*, APJ antag 40.6*, EBI2 block 30.8, APJ antag confirm 73.5* and CXCR6 antag conf 45.2*.
For COC(=O)c1ccccc1-c1c2ccc(=N)cc-2oc2cc(N)ccc12 the results were CXCR6 block 45.2*, APJ ag -9.0, CCR6 antag 67.0*, APJ antag 49.4*, EBI2 block 20.5, APJ antag confirm 74.7* and CXCR6 antag conf 62.0*.
Screening Cc1ccccc1N1C(=O)c2sc3nc4c(c(=O)n3c2C1=O)CCC4 returned CXCR6 block 3.8, APJ ag -1.3, CCR6 antag -3.3, APJ antag 11.8 and EBI2 block -2.7.
`CC[C@@H]1CC=C[C@H]2[C@H]1C(=O)N(Cc1ccccc1)[C@H]2c1ccc2ccccc2c1` gave APJ ag -5.7 and APJ antag -4.7.
`COc1ccc(OC)c(C2=Nn3c(nnc3-c3ccco3)SC2)c1` gave CXCR6 block 10.7, APJ ag -0.3, CCR6 antag 14.5, APJ antag 16.5 and EBI2 block 31.6.
For CCn1c(=O)cc(NC2=NCC(C)CN2c2cccc(Cl)c2)n(C)c1=O (stereo unspecified) the results were CXCR6 block 57.1*, APJ ag -9.8, CCR6 antag 66.2*, APJ antag 61.5*, EBI2 block 33.1, APJ antag confirm 110.2* and CXCR6 antag conf 59.5*.
For CC(C)(C)c1ccc(-n2nc(C#N)c(Cl)cc2=O)cc1 the results were CXCR6 block 60.8*, APJ ag -1.5, CCR6 antag 49.8, APJ antag 60.0*, EBI2 block 82.5*, APJ antag confirm 83.4* and CXCR6 antag conf 69.5*.
For CCOC(=O)c1c(NC(=O)C2C3C=CC(CC3)C2C(=O)O)sc(C)c1C (stereo unspecified) the results were CXCR6 block -7.6, APJ ag -10.9, CCR6 antag -17.9, APJ antag 20.6 and EBI2 block 1.5.
Screening N#C/C(=C\c1ccc(O)c(O)c1)C(=O)c1ccc(O)c(O)c1 returned CXCR6 block 26.7, APJ ag -7.3, CCR6 antag 53.5*, APJ antag 42.7*, EBI2 block 3.0 and APJ antag confirm 57.0*.
Screening Cc1cccc(NC(=O)COC(=O)c2cccs2)c1C returned CXCR6 block 0.5, APJ ag -3.0, CCR6 antag 9.3, APJ antag -14.0 and EBI2 block 8.1.
`CCC(C)c1ccc(O)c(NC(=S)NC(=O)c2cccnc2)c1` (stereo unspecified) gave CXCR6 block 74.1*, APJ ag -12.4, CCR6 antag 86.8*, APJ antag 67.3*, EBI2 block 19.2, APJ antag confirm 130.7* and CXCR6 antag conf 69.5*.
For CC1=NN(c2ccc(C)cc2)C(=O)/C1=C\C=C\c1ccccc1 the results were CXCR6 block 4.8, APJ ag -1.4, CCR6 antag 11.8, APJ antag 8.5 and EBI2 block -5.9.
For Clc1cccc(CNc2ccn3nc(-c4cccc(Cl)c4)cc3n2)c1 the results were CXCR6 block 0.3 and EBI2 block 19.4.
For Cc1ccc(C(C[N+](=O)[O-])c2c(C)[nH]n(-c3ccccc3)c2=O)cc1 (stereo unspecified) the results were CXCR6 block 6.0, APJ ag 3.8, CCR6 antag 24.6, APJ antag 0.4 and EBI2 block -1.8.
For Cc1nnsc1C(=O)NNc1ccc(C(C)(C)C)cc1 the results were CXCR6 block -4.3, APJ ag -15.4, CCR6 antag 10.4, APJ antag 59.1*, EBI2 block 16.4 and APJ antag confirm 146.4*.
Screening CCOc1ccc(OCCCC(=O)N2CCN(S(=O)(=O)c3ccc(Cl)cc3)CC2)cc1 returned CXCR6 block -2.3, APJ ag -2.9, CCR6 antag 3.8, APJ antag 7.5 and EBI2 block 11.4.
Screening O=C1Nc2ccccc2C1=Nc1ccc(Br)cc1 returned CXCR6 block 42.3*, APJ ag -14.2, CCR6 antag 68.8*, APJ antag 63.0*, EBI2 block 16.1 and APJ antag confirm 146.8*.
Screening N#Cc1cnc(Nc2nc3ccccc3o2)nc1-c1ccccc1 returned CXCR6 block 16.5, APJ ag -12.1, CCR6 antag 54.7*, APJ antag 52.4*, EBI2 block 18.0 and APJ antag confirm -1.8.
Screening O=C1N/C(=C\c2ccccc2)C(O)=C1C=NCc1ccccc1 returned CXCR6 block -2.0, APJ ag 0.3, CCR6 antag 13.0, APJ antag 45.4*, EBI2 block -1.4 and APJ antag confirm 10.1.
CCc1c(C(=O)N2CCN(c3ccccc3F)CC2)[nH]c(C)c1C(C)=O was read as CXCR6 block -9.0, APJ ag 8.1, CCR6 antag -4.5, APJ antag 6.6 and EBI2 block -3.4.
O=C(Nc1nc2c(F)cc(F)cc2s1)c1ccccn1 was read as CXCR6 block 49.3*, APJ ag -8.1, CCR6 antag 79.4*, APJ antag 79.8*, EBI2 block 63.4*, APJ antag confirm 83.6* and CXCR6 antag conf 68.5*.
Screening COc1cc(/C=C/C(=O)NC2CCCCC2)cc(OC)c1OC returned CXCR6 block 2.5, APJ ag -0.7, CCR6 antag 19.4, APJ antag 19.3 and EBI2 block 1.2.
Screening Cn1ccnc1CN1CCCCC1C(=O)Nc1ccc(Oc2cccnc2)cc1 (stereo unspecified) returned CXCR6 block 2.8, APJ ag 0.7, CCR6 antag 3.6, APJ antag 2.7 and EBI2 block -5.4.
Screening CN(C(=O)c1cccn(Cc2ccccc2)c1=O)c1ccccc1 returned CXCR6 block 3.4, APJ ag -2.4, CCR6 antag -1.0, APJ antag -27.4 and EBI2 block -5.7.
Screening O=C(Nc1ccc(F)cc1)c1nc(S(=O)(=O)Cc2ccccc2)ncc1Cl returned CXCR6 block 61.6*, APJ ag -6.2, CCR6 antag 77.6*, APJ antag 40.3*, EBI2 block 41.8, APJ antag confirm 84.4* and CXCR6 antag conf 67.2*.
Screening O=C(CSc1nc2ccccc2o1)Nc1nncs1 returned CXCR6 block -8.3, APJ ag -5.0, CCR6 antag -1.8, APJ antag 52.4*, EBI2 block 3.5 and APJ antag confirm 23.2.
Screening Cc1ccc(C(=O)COC(=O)CCC(=O)Nc2ccccc2Cl)cc1[N+](=O)[O-] returned CXCR6 block 17.2, APJ ag -7.6, CCR6 antag 32.6, APJ antag 44.5*, EBI2 block 12.3 and APJ antag confirm 75.0*.

Compound activity as filed in PubChem.
